Data: PubChem BioAssay
The source made the active and inactive calls.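 The calls were made as follows: active = viability at or below 30% in both replicate assays; inconclusive = viability at or below 30% in just one of the two assays; inactive = the rest.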

Experiment: HUVEC growth inhibition – cell-based, human, primary screen (AID 575);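 also: 100% = median of untreated cell wells with 0.1% DMSO on each plate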
Settings: HUVEC proliferation, CellTiter-Glo luminescence, 72 h; at 10 µM; stronger effect = lower value
Outline: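 Test system – primary HUVEC, no more than 12 passages · Dosing – one dose, 10 µM final, 0.1% DMSO · Times – 72 h treatment at 37 °C · Measured by – ATP-based CellTiter-Glo luminescent read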

Compound	viability
O=C(CSc1nnnn1-c1ccccc1)c1cc2ccccc2oc1=O	86.5% (inactive)
Cc1ccc(Nc2nc(N)nc(CN3CCCCCC3)n2)cc1	65.7% (inactive)
c1cncc(-c2nnc(-c3ccco3)o2)c1	86.3% (inactive)
COc1ccc(OC)c(C2=NOC(C(=O)NCCN3CCOCC3)C2)c1 (configuration not stated)	102% (inactive)
C/C(=N\O)C(C)/[N+]([O-])=C/c1nc(C)c(C)n1O (configuration not stated)	97% (inactive)
COc1ccc(CNC(=O)c2cc(-c3ccc(OC)c(OC)c3)on2)cc1	118% (inactive)
C=CCOc1ccc(/C(O)=C2\C(=O)C(=O)N(CCOC)C2c2cccnc2)cc1 (configuration not stated)	107% (inactive)
C=CCN1C(=O)/C(=C2\SC(N3CCOCC3)=NC2=O)c2cc(Br)ccc21	86.1% (inactive)
COc1ccccc1Nc1nc2ccccc2[nH]1	86.3% (inactive)
Cn1nnnc1SCSc1nnnn1C	95.5% (inactive)
CN(CC(=O)Nc1ccc2c(c1)OCCO2)S(=O)(=O)c1ccc(Br)s1	111% (inactive)
CCn1c(=O)n(CC(=O)NCc2ccccc2OC)c(=O)c2ccccc21	87.5% (inactive)
O=C1NC(c2ccco2)Nc2ccccc21 (configuration not stated)	107% (inactive)
COCCNC(=O)C(c1ccc(C)o1)N(Cc1ccc(F)cc1)C(=O)Cn1nnc2ccccc21 (configuration not stated)	95.7% (inactive)
C=CCn1cnc2c(NCc3ccccc3)ncnc21	96.9% (inactive)
Cc1ccc2cc(CN(CC3CCCO3)S(=O)(=O)c3ccc4c(c3)OCCO4)c(=O)[nH]c2c1C (configuration not stated)	84.1% (inactive)
COc1ccccc1C1c2c(oc3ccc(Cl)cc3c2=O)C(=O)N1c1cc(C)on1 (configuration not stated)	70.7% (inactive)
